Laboratory results reported in ChEMBL document CHEMBL3414544, “PAINS in the assay: chemical mechanisms of assay interference and promiscuous enzymatic inhibition observed during a sulfhydryl-scavenging HTS” (J Med Chem, 2015).
Active and inactive are the calls of the source.

Tests used:
[1] = Fluorescence quenching in HTS buffer with 20 uM 7-diethylamino-3-(4'-maleimidyl-phenyl)-4-methylcoumarin assessed as fluorescence signal reduction at 10 uM after 10 mins; format: physicochemical
[2] = Fluorescence quenching in HTS buffer assessed as fluorescence signal reduction at 10 uM after 10 mins; format: physicochemical
[3] = Fluorescence quenching in HTS buffer with […] CoA assessed as fluorescence signal reduction at 10 uM after 10 mins; format: physicochemical
[4] = target: T1, Histone acetyltransferase RTT109 (Saccharomyces cerevisiae (strain ATCC 204508 / S288c) (Baker's yeast), UniProt Q07794); assay: Inhibition of Vps75-stimulated recombinant Saccharomyces cerevisiae histone acetyltransferase Rtt109 using Asf1-dH3-H4 as substrate assessed as coenzyme A production after 45 mins by CPM based HTS assay
T1 sequence (Q07794 whole entry): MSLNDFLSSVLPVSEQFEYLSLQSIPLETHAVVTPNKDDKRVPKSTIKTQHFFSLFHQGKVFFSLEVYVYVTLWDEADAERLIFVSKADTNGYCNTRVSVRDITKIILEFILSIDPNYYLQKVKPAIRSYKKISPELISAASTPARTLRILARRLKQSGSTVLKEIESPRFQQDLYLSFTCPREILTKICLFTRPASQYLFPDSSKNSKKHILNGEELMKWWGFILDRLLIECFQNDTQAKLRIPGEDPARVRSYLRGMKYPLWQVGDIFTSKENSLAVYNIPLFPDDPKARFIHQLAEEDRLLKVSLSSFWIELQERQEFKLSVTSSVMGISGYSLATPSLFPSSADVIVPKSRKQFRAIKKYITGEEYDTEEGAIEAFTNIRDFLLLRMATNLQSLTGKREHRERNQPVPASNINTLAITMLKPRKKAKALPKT
Outline: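 Recombinant Rtt109–Vps75 at 50 nM, with Asf1–dH3–H4 as substrate and acetyl-CoA as acetyl donor. Buffer contained freshly prepared 0.01% Triton X-100. The CoA product was detected by fluorescence of its CPM adduct. Plates had Z′ ≥0.5. IC50 came from a four-parameter variable-slope fit.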

[5] = Fluorescence quenching assessed as fluorescence signal reduction at 10 uM after 10 mins; format: physicochemical
Outline: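 CPM (20 μM final) and CoA (5 μM final) reacted to completion in assay buffer (stable plateau, usually ~5 min); adduct solution added to wells preplated with compound; shaken 5 min, equilibrated 5 min at room temperature; fluorescence intensity read as percent signal reduction versus DMSO controls. Flagged as quencher at >20% signal reduction at 10 μM final compound.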

[6] = target: T2, Histone acetyltransferase RTT109 (Saccharomyces cerevisiae (strain ATCC 204508 / S288c) (Baker's yeast)) (UniProt Q07794); assay: Inhibition of Vps75-stimulated recombinant Saccharomyces cerevisiae histone acetyltransferase Rtt109 assessed as H3K27 acetylated product at […] after 45 mins by Slot bolt inhibiton assay
T2 sequence (whole entry): T1 sequence (Q07794 whole entry)

[7] = target: T2, Histone acetyltransferase RTT109 (Saccharomyces cerevisiae (strain ATCC 204508 / S288c) (Baker's yeast)); assay: Inhibition of Vps75-stimulated recombinant Saccharomyces cerevisiae histone acetyltransferase Rtt109 assessed as H3K56 acetylated product at […] after 45 mins by Slot bolt inhibiton assay

Structure (SMILES) | Activity [1] | Activity [2] | Activity [3] | IC50 ([4]; read-out: IC50) [µM] | Activity [5] | Activity [6] | Activity [7] | IC50 [4]
Cc1ccc(S(=O)(=O)C[n+]2sc(N(c3ccccc3)c3ccccc3)nc2-c2ccccc2)cc1.[Cl-] | Not Active | Not Active | Not Active | 26 | Not Active | – | – | –
COc1ccc(N2C(=O)CC(Sc3n[nH]c(-c4ccccc4)n3)C2=O)cc1 (configuration not stated) | Not Active | Not Active | Not Active | 21 | Not Active | Active | Active | –
O=C(O)CSc1cc(NS(=O)(=O)c2cccc([N+](=O)[O-])c2)c2ccccc2c1O | Active | Not Active | Not Active | – | Not Active | – | – | Not Active
COc1ccc(-c2nnc(Sc3ccc([N+](=O)[O-])c4nonc34)o2)cc1 | Not Active | Not Active | Not Active | 0.96 | Not Active | Active | Active | –
Cc1ccc(N2C(=O)C=CC2=O)cc1 | Not Active | Not Active | Not Active | 6 | Not Active | Active | Active | –
O=[N+]([O-])c1ccc(Sc2nnc(-c3ccccc3)o2)c2nonc12 | Not Active | Not Active | Not Active | 1.1 | Not Active | Active | Active | –
[Cl-].c1ccc(C[n+]2sc(Nc3ccccc3)nc2-c2ccccc2)cc1 | Not Active | Not Active | Not Active | 3.1 | Not Active | – | – | –
O=[N+]([O-])c1ccc(Sc2nnnn2-c2ccccc2)c2nonc12 | Not Active | Not Active | Not Active | 0.45 | Not Active | Active | Active | –
O=S(=O)(C[n+]1sc(N(c2ccccc2)c2ccccc2)nc1-c1ccccc1)c1ccccc1.[Br-] | Not Active | Not Active | Not Active | 50 | Not Active | inactive | inactive | –
COc1ccc(N2C(=O)CC(Sc3n[nH]c(-c4ccc(C)cc4)n3)C2=O)cc1 (configuration not stated) | Not Active | Not Active | Not Active | 10 | Not Active | Active | Active | –
O=C1C=CC(=O)N1c1ccc(Oc2ccccc2)cc1 | Not Active | Not Active | Not Active | 3 | Not Active | Active | Active | –
O=C1C=CC(=O)N1c1cc(Cl)cc(Cl)c1 | Not Active | Not Active | Not Active | 3.1 | Not Active | Active | Active | –
CN(C)c1nc(-c2ccccc2)[n+](C)s1.[O-][Cl+3]([O-])([O-])[O-] | Not Active | Not Active | Not Active | 5.3 | Not Active | Active | Active | –
O=C1C=CC(=O)N1c1ccccc1 | Not Active | Not Active | Not Active | 7.6 | Not Active | Active | Active | –
O=S(=O)(Nc1cc(Sc2nc3ccccc3s2)c(O)c2ccccc12)c1ccccc1 | Not Active | Not Active | Not Active | 9.9 | Not Active | Active | Active | –
Cc1ccc(Sc2cc(NS(=O)(=O)c3ccc(Cl)cc3)c3ccccc3c2O)cc1 | Not Active | Not Active | Not Active | 2.9 | Not Active | inactive | Active | –
COc1ccc(Cc2nnc(SC3=CS(=O)(=O)c4ccccc43)o2)cc1 | Not Active | Not Active | Not Active | 7.1 | Not Active | Active | Active | –
[O-][Cl+3]([O-])([O-])[O-].c1ccc(-c2nc(N(c3ccccc3)c3ccccc3)s[n+]2-c2ccccc2)cc1 | Not Active | Not Active | Not Active | 3.5 | Not Active | Active | Active | –
O=S(=O)(Nc1cc(SCc2ccco2)c(O)c2ccccc12)c1ccccc1 | Not Active | Not Active | Not Active | 2.1 | Not Active | Active | Active | –
CC(C)(C)c1ccc(S(=O)(=O)Nc2ccc(O)c(Cl)c2)cc1 | Not Active | Not Active | Not Active | 75 | Not Active | inactive | inactive | –
O=[N+]([O-])c1ccccc1-c1nnc(SC2=CS(=O)(=O)c3ccccc32)o1 | Not Active | Not Active | Not Active | 5.7 | Not Active | Active | Active | –
O=S(=O)(Nc1cc(Br)c(O)c2ccccc12)c1ccc(F)cc1 | Not Active | Not Active | Not Active | 4.4 | Not Active | Active | Active | –
O=S(=O)(Nc1cc(Sc2nc[nH]n2)c(O)c2ccccc12)c1ccc(Cl)cc1 | Not Active | Not Active | Not Active | 1.4 | Not Active | Active | inactive | –
CC(C)(C)c1ccc(S(=O)(=O)Nc2cc(SCC(=O)O)c(O)c3ccccc23)cc1 | Active | Not Active | Not Active | – | Not Active | – | – | Not Active
[Br-].c1ccc(C[n+]2sc(Nc3ccccc3)nc2-c2ccccc2)cc1 | Not Active | Not Active | Not Active | 3.1 | Not Active | – | – | –
CC(C)c1ccc(S(=O)(=O)Nc2cc(SCCC(=O)O)c(O)c3ccccc23)cc1 | Active | Not Active | Not Active | – | Not Active | – | – | Not Active
Cc1ccc(S(=O)(=O)C[n+]2sc(N(c3ccccc3)c3ccccc3)nc2-c2ccccc2)cc1.[Br-] | Not Active | Not Active | Not Active | 42 | Not Active | – | – | –
Cc1nnc(SC2CC(=O)N(c3ccc(Br)cc3)C2=O)s1 (configuration not stated) | Not Active | Not Active | Not Active | – | Not Active | Active | Active | –
O=S1(=O)C=C(Sc2nn(-c3ccccc3)c(=S)s2)c2ccccc21 | Not Active | Not Active | Not Active | – | Not Active | Active | Active | –
